Data taken from ChEMBL document CHEMBL1123063, “Mechanism-based inactivation of N-arylhydroxamic acid N,O-acyltransferase by 7-substituted-N-hydroxy-2-acetamidofluorenes” (J Med Chem, 1985).
pKd: −log10 of the molar value.

Assays:
[1] = Apparent inactivation rate constant was evaluated
Method in brief: (§1)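 Partially purified hamster hepatic AHAT was preincubated at 37 °C in pyrophosphate buffer pH 7, 1 mM DTT, KCl, with five inactivator concentrations (0.005–1.0 mM final) for five preincubation periods (1–15 min). Remaining AAB transacetylation activity was then assayed. kobsd came from semilog plots of percent remaining activity vs. time. k_i and K_D came from double-reciprocal plots of kobsd vs. concentration. Three experiments, each in triplicate.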

Cricetinae gen. sp. [2] = experiment: Percent protection from inactivation of AHAT was determined using L-methionine; format: functional, Cricetulus griseus; parameters: concentration or dose not given beside the values
Method in brief: (§2)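 Run as in the inactivation kinetics: hamster hepatic AHAT was preincubated at 37 °C with a saturating inactivator concentration for 2–20 min (to maximal inactivation). Nucleophile was present at 10 mM (L-cysteine, L-methionine, glutathione, guanosine phosphate) or tRNA at 1 mg/mL. Remaining AAB transacetylation activity was then measured. Protection = percent remaining activity with minus without nucleophile. Mean ± SE of three experiments.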

Cricetinae gen. sp. [3] = experiment: Percent protection from inactivation of AHAT was determined using guanosine phosphate; format: functional, Cricetulus griseus; parameters: concentration or dose not given beside the values; method in brief: as §2
Cricetinae gen. sp. [4] = experiment: Percent protection from inactivation of AHAT was determined using glutathione; format: functional, Cricetulus griseus; parameters: concentration or dose not given beside the values; method in brief: as §2
Cricetinae gen. sp. [5] = experiment: Percent protection from inactivation of AHAT was determined using L-cysteine; format: functional, Cricetulus griseus; parameters: concentration or dose not given beside the values; method in brief: as §2
Cricetinae gen. sp. [6] = experiment: Percent protection from inactivation of AHAT was determined using t-RNA; format: functional, Cricetulus griseus; parameters: concentration or dose not given beside the values; method in brief: as §2
Hamster = experiment: Activity measured as 4-aminoazobenzene (AAB) transacetylation rate with partially purified hamster hepatic enzyme; format: ADME; details: cricetinae, in vitro
Method in brief: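 Hamster liver (male golden Syrian) 105000g supernatant, ammonium sulfate-fractionated (two- to three-fold), in 0.05 M sodium pyrophosphate pH 7, 1 mM DTT with KCl. 2-min 37 °C equilibration, then hydroxamic acid plus AAB added. Final: 1.0 mM donor, 0.15 mM AAB, 1.0 mg/mL protein, 2.0 min (exceptions: 0.5–0.6 mM donor, 3.5 min). TCA/EtOH stop, A497. Mean ± SE, N = 15–30.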

[7] = Ratio of apparent inactivation rate constant to apparent dissociation (binding) rate constant was determined
[8] = Apparent dissociation (binding) rate constant was evaluated; format: ADME; method in brief: as §1
[9] = test system: N-arylhydroxamic acid N,O-acyltransferase (Mesocricetus auratus); experiment: Percent protection from inactivation of AHAT was determined using guanosine phosphate
[10] = test system: N-arylhydroxamic acid N,O-acyltransferase (Mesocricetus auratus); experiment: Percent protection from inactivation of AHAT was determined using t-RNA
[11] = test system: N-arylhydroxamic acid N,O-acyltransferase (Mesocricetus auratus); experiment: Percent protection from inactivation of AHAT was determined using L-methionine
[12] = test system: N-arylhydroxamic acid N,O-acyltransferase (Mesocricetus auratus); experiment: Percent protection from inactivation of AHAT was determined using L-cysteine
[13] = test system: N-arylhydroxamic acid N,O-acyltransferase (Mesocricetus auratus); experiment: Percent protection from inactivation of AHAT was determined using glutathione

kinact [1] [min⁻¹]	Rate (Hamster) [nmol/mg/min]	kinact/KI [7] [M⁻¹ s⁻¹]	pKd [8]	SMILES	Protection (Cricetinae gen. sp. [2]) [%]	Protection (Cricetinae gen. sp. [3]) [%]	Protection (Cricetinae gen. sp. [4]) [%]	Protection (Cricetinae gen. sp. [5]) [%]	Protection (Cricetinae gen. sp. [6]) [%]	Protection [9] [%]	Protection [10] [%]	Protection [11] [%]	Protection [12] [%]	Protection [13] [%]
0.25	13.7	10400	6.40	CC(=O)c1ccc2c(c1)Cc1cc(N(O)C(C)=O)ccc1-2	0.3	1.4	26.3	32.4	8.3	–	–	–	–	–
0.22	20.5	620	5.23	CC(=O)N(O)c1ccc2c(c1)Cc1cc(Br)ccc1-2	6.6	26.9	34.7	31.1	0	–	–	–	–	–
0.09	16.5	37.5	4.40	CC(=O)N(O)c1ccc2c(c1)Cc1cc(C#N)ccc1-2	8	5.9	30.5	35.9	2.9	–	–	–	–	–
0.07	5.3	2900	6.40	CC(=O)N(O)c1ccc2c(c1)Cc1cc(I)ccc1-2	–	–	–	–	–	–	–	–	–	–
0.58	4.6	1690	5.24	CCCCOc1ccc2c(c1)Cc1cc(N(O)C(C)=O)ccc1-2	8.1	18.9	6	9.3	18	–	–	–	–	–
2.59	26.8	334	3.89	CC(=O)N(O)c1ccc2c(c1)Cc1cc(F)ccc1-2	38.2	58.4	55.2	54.5	17.6	–	–	–	–	–
0.76	20.1	258	4.31	CC(=O)N(O)c1ccc2c(c1)Cc1cc(Cl)ccc1-2	–	–	–	–	–	–	–	–	–	–
0.67	9.6	2940	5.42	CCOc1ccc2c(c1)Cc1cc(N(O)C(C)=O)ccc1-2	–	–	–	–	–	21.3	19.2	43.3	34.2	39.4
3.73	10.9	1770	4.45	COc1ccc2c(c1)Cc1cc(N(O)C(C)=O)ccc1-2	28.3	54.9	46.1	47.6	32.2	–	–	–	–	–

SMILES	kinact [1] [min⁻¹]	Rate (Hamster) [nmol/mg/min]	kinact/KI [7] [M⁻¹ s⁻¹]	pKd [8]	Protection (Cricetinae gen. sp. [2]) [%]	Protection (Cricetinae gen. sp. [3]) [%]	Protection (Cricetinae gen. sp. [4]) [%]	Protection (Cricetinae gen. sp. [5]) [%]	Protection (Cricetinae gen. sp. [6]) [%]	Protection [9] [%]	Protection [10] [%]	Protection [11] [%]	Protection [12] [%]	Protection [13] [%]
CC(=O)N(O)c1ccc2c(c1)Cc1ccccc1-2	1.95	20.9	360	4.05	23.1	34.9	15.7	39.1	1.9	–	–	–	–	–
